Results reported in the RNAGym collection of RNA variant scans (doi:10.1101/gad.245936.114).
This sample holds only a part of the variants without activity.

B1: tRNA (parent)
chain: CUCUCGGUAGCCAAGUUGGUUUAAGGCGCAAGACUUUAAUUUAUCACUACGAAAUCUUGAGAUCGGGCGUUCGACUCGCCCCCGGGAGAUUUUUUCCUCGAGCAA

Variants of: B1
Assay: nonsense suppression (GFP-seq) (ratio to wild type); higher = more function; SUP4oc tRNA, yeast GFP reporter sort-seq
Method in brief: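 Yeast carrying genome-integrated SUP4oc tRNA variants from a library with ~3% random mutations were grown in raffinose/galactose medium with 80 mg/L adenine. Each strain also carried a galactose-driven GFP ochre reporter and RFP. Cells were sorted into GFP/RFP bins, and each bin was Illumina-sequenced (phred ≥30). Nonsense suppression (GFPSEQ) is the bin median GFP/RFP, weighted by each variant's estimated cell share per bin, relative to wild-type SUP4oc; variants needed ≥100 reads and ≥30 cells.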
With A60C A62C A87G the nonsense suppression was ≤ 0.026. For G59C C68A G88U A89C, the nonsense suppression was ≤ 0.026. In the case of G59C G61C, the nonsense suppression is reported as ≤ 0.026. A60G C81U gave a nonsense suppression of 0.0488. Work on A60U U76C yielded a nonsense suppression of 1.05. In the case of G67C C81A, the nonsense suppression is reported as ≤ 0.026. In the case of C68G U70C, the nonsense suppression is reported as ≤ 0.026. In the case of U70C C75U, the nonsense suppression is reported as ≤ 0.026. With G59A G61A U71G G78U the nonsense suppression was ≤ 0.026. In the case of G61U G67A, the nonsense suppression is reported as 0.135. For G61U G67U, the nonsense suppression was ≤ 0.026. With U63C G78U the nonsense suppression was 0.0499. Work on U63C G85A yielded a nonsense suppression of 1.06. G61A G73A gave a nonsense suppression of 0.202. In the case of C64G G85C, the nonsense suppression is reported as ≤ 0.026. G61A C68G showed a nonsense suppression of 0.0366. In the case of G61A C68U, the nonsense suppression is reported as 0.609. In the case of U63G C80U, the nonsense suppression is reported as ≤ 0.026. In the case of G59U A74C C82U, the nonsense suppression is reported as ≤ 0.026. Work on G66C G78A yielded a nonsense suppression of 0.0452. With G61C A74U C83G the nonsense suppression was ≤ 0.026. With G65A G73C the nonsense suppression was ≤ 0.026. In the case of G67A C75A C79A, the nonsense suppression is reported as 0.203. Work on G61A A87U yielded a nonsense suppression of 0.181. G61A A87G showed a nonsense suppression of 0.197. With G59C G66U C83A A87C the nonsense suppression was ≤ 0.026. Variant U70C G78A has a nonsense suppression of 0.0308. Work on U63G yielded a nonsense suppression of 1.14. Work on U63A yielded a nonsense suppression of 1.05. Work on U63C yielded a nonsense suppression of 1.05. Variant U63A C72U has a nonsense suppression of 0.133. G61C C81G gave a nonsense suppression of 0.248. Work on A60G G84A yielded a nonsense suppression of 0.269. For G66U C79A, the nonsense suppression was ≤ 0.026. For A62C G67A, the nonsense suppression was ≤ 0.026. In the case of U57G U70G, the nonsense suppression is reported as ≤ 0.026. For G66C C82U, the nonsense suppression was ≤ 0.026. For U57G U71A, the nonsense suppression was ≤ 0.026. In the case of U58G U70C, the nonsense suppression is reported as ≤ 0.026. A60G G78A gave a nonsense suppression of 0.0542. In the case of A60G G78U, the nonsense suppression is reported as 0.0498. For U58C G69A, the nonsense suppression was ≤ 0.026. For G67A G85U, the nonsense suppression was 0.0862. For A60U U71G, the nonsense suppression was ≤ 0.026. With G69U U71G the nonsense suppression was ≤ 0.026. For G66U C68A G86A, the nonsense suppression was ≤ 0.026. For U58G G66U C75A, the nonsense suppression was ≤ 0.026. In the case of G66C G69C G73C G84C, the nonsense suppression is reported as ≤ 0.026. In the case of G61C C77G, the nonsense suppression is reported as 0.0296. G61C C77U showed a nonsense suppression of 0.0267. In the case of G61A C68U G69A G73A, the nonsense suppression is reported as ≤ 0.026. With U57C A60U the nonsense suppression was 0.0266. Work on A60G G86U yielded a nonsense suppression of 0.0427. In the case of C68A C77A, the nonsense suppression is reported as ≤ 0.026. For A60C G66C, the nonsense suppression was ≤ 0.026. In the case of G61A A62C, the nonsense suppression is reported as 0.0863. G61A A62U gave a nonsense suppression of 0.311. With G59C C75G the nonsense suppression was ≤ 0.026. With G61A G66C the nonsense suppression was ≤ 0.026. In the case of G67A C75G, the nonsense suppression is reported as 0.194. With G69C C77G the nonsense suppression was ≤ 0.026. For U57A G84U, the nonsense suppression was 0.0408. In the case of U58A A74G G88A, the nonsense suppression is reported as ≤ 0.026. For U70G C75U, the nonsense suppression was ≤ 0.026. G61A G78U showed a nonsense suppression of 0.0402. In the case of A60U A62G, the nonsense suppression is reported as 0.112. For G61A A89G, the nonsense suppression was 0.0396. Work on G61A A89C yielded a nonsense suppression of 0.0288. In the case of A60C G84C, the nonsense suppression is reported as 0.0911. With A60G C64G the nonsense suppression was ≤ 0.026. In the case of G61C G85C, the nonsense suppression is reported as 0.045. With G66U C75A the nonsense suppression was 0.704. In the case of G65U G86A, the nonsense suppression is reported as ≤ 0.026. For G59C G85A, the nonsense suppression was 0.114. A60U A87G gave a nonsense suppression of 1.02. With G65C U76A the nonsense suppression was ≤ 0.026. For A62U U63C, the nonsense suppression was ≤ 0.026. Work on G61A C64G yielded a nonsense suppression of 0.0404. In the case of G59A U76G C77A, the nonsense suppression is reported as ≤ 0.026. U63C C82U showed a nonsense suppression of 0.449. Work on G61A C72U yielded a nonsense suppression of 0.0666. In the case of G61A C72A, the nonsense suppression is reported as 0.0325. For G69C A89G, the nonsense suppression was ≤ 0.026. With G61U U76C the nonsense suppression was 0.911. For G61U U71A G86A, the nonsense suppression was ≤ 0.026. G61C C79U showed a nonsense suppression of 0.202. With G65U G67A the nonsense suppression was ≤ 0.026. U57G G78A showed a nonsense suppression of 0.0374. U57C G61A showed a nonsense suppression of 0.0312. In the case of U63C C81U, the nonsense suppression is reported as 0.142. In the case of C64U U71G, the nonsense suppression is reported as ≤ 0.026. U58A A60C showed a nonsense suppression of 0.0508. Work on G61C G88U yielded a nonsense suppression of 0.0792. With G61C G88A the nonsense suppression was 0.0268. For G67C U70G, the nonsense suppression was ≤ 0.026. Variant U63C A74G has a nonsense suppression of 0.0264. In the case of A60C C79U, the nonsense suppression is reported as 0.14. In the case of G59A G66C, the nonsense suppression is reported as ≤ 0.026. Variant U63C G73A has a nonsense suppression of 0.11. In the case of U58G G85A, the nonsense suppression is reported as 0.0573. For G61A G69C, the nonsense suppression was 0.0625. G61A G69A gave a nonsense suppression of 0.0276. For U63G G73A, the nonsense suppression was 0.189. In the case of G59A G84C, the nonsense suppression is reported as ≤ 0.026. In the case of A60U C68U, the nonsense suppression is reported as 1.1. For A60G U71C, the nonsense suppression was 0.0362. With G59U U70C C72A the nonsense suppression was ≤ 0.026. For C64G C72U, the nonsense suppression was ≤ 0.026. With U58C A60C the nonsense suppression was 0.0568. Variant A60C G61U has a nonsense suppression of 0.768. Variant G61U C75G has a nonsense suppression of 1.08. U70A C83U showed a nonsense suppression of 0.0439. Work on A60U G78C G85A yielded a nonsense suppression of 1.16. In the case of U57G C68G C75G, the nonsense suppression is reported as ≤ 0.026. With G61C C80U the nonsense suppression was 0.731. With U70C G86A the nonsense suppression was ≤ 0.026. G61C G78U showed a nonsense suppression of 0.13. With G65A G78C the nonsense suppression was ≤ 0.026. Variant G65A G78A has a nonsense suppression of 0.0493. In the case of A60U C79U, the nonsense suppression is reported as 0.761. Work on G67A C80U yielded a nonsense suppression of 0.0261. In the case of A62G C83A, the nonsense suppression is reported as ≤ 0.026. U63A G78A showed a nonsense suppression of 0.06. Work on U63G U70C C75U yielded a nonsense suppression of 0.099. For U63A U76C, the nonsense suppression was 0.748. For U58C U63C, the nonsense suppression was 0.144. For G61A U76C, the nonsense suppression was 0.775. G61A U76G showed a nonsense suppression of 0.0268. For G65U G84U, the nonsense suppression was ≤ 0.026. A60U C81U showed a nonsense suppression of 0.818. For G67A U76A G85U, the nonsense suppression was ≤ 0.026. For G69C G88U, the nonsense suppression was ≤ 0.026. With U63A G67A the nonsense suppression was ≤ 0.026. For G61C C64U C68G G84A, the nonsense suppression was ≤ 0.026. In the case of A60G A89U, the nonsense suppression is reported as 0.0291. With U63G G67A the nonsense suppression was 0.0444. With U57A U58C C81G the nonsense suppression was ≤ 0.026. With U63A C75G the nonsense suppression was 1.13. With U57C G85A the nonsense suppression was 0.757. With U57A G78C the nonsense suppression was ≤ 0.026. With G66A G73A the nonsense suppression was 0.182. With U70A C80G the nonsense suppression was ≤ 0.026. In the case of U70A C80U, the nonsense suppression is reported as ≤ 0.026. G67A A74U gave a nonsense suppression of 0.0276. U63A C75G U76C showed a nonsense suppression of 1.19. With G67C C83A the nonsense suppression was ≤ 0.026. With A60G C82A the nonsense suppression was 0.0331. With U63G U76A the nonsense suppression was 0.433. U63G U76C gave a nonsense suppression of 0.0764. With G69A C82G the nonsense suppression was ≤ 0.026. With G61A A62U G84U the nonsense suppression was ≤ 0.026. A60C G85C showed a nonsense suppression of 0.0595. With G59C A87U the nonsense suppression was ≤ 0.026. In the case of U57A C82A, the nonsense suppression is reported as ≤ 0.026. In the case of A62U U71G, the nonsense suppression is reported as ≤ 0.026. U63A G86U showed a nonsense suppression of 0.0573. With G61A G85U the nonsense suppression was 0.429. For A62U G67U G69U, the nonsense suppression was ≤ 0.026. With C64U C81A the nonsense suppression was ≤ 0.026. G61A G65A gave a nonsense suppression of 0.127. In the case of A60C A74G, the nonsense suppression is reported as 0.0424. With U57C C81U G84U the nonsense suppression was ≤ 0.026. U63G G84C showed a nonsense suppression of 0.0283. With G61C G69C C79G G84C the nonsense suppression was ≤ 0.026. G61C C72G gave a nonsense suppression of 0.0291. Variant G61U C75U G85A has a nonsense suppression of 1.04. For A62C C64G, the nonsense suppression was ≤ 0.026.
